Here are results for 2 compounds from ChEMBL document CHEMBL1134669, “N-Succinyl-(beta-alanyl-L-leucyl-L-alanyl-L-leucyl)doxorubicin: an extracellularly tumor-activated prodrug devoid of intravenous acute toxicity” (2001).

In test [1] the test system is Mus musculus. Briefly: Effect of heparin pretreatment on the acute toxicity when 0 IU of heparin administered; Activity as % of animals. It counts as functional. A digest of the protocol: (§1)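 Male OF-1 mice; heparin (low molecular weight, 0, 4000 or 8000 IU in 0.9% NaCl, filter-sterilized) given ip or iv 1 h before iv bolus of prodrug in 0.9% NaCl (10 µL/g body weight) at 172.4 µmol/kg. Acute toxicity scored as % of animals; survival time recorded in days. At least 3 animals per experiment.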

Test [2] deals with Mus musculus. Nature of the test: Minimum survival time after heparin pretreatment to mice at 0 IU of heparin administered.
The subject of test [3] is Mus musculus. Briefly: Maximum survival time after heparin pretreatment to mice at 4000 IU of heparin administered intraperitoneally. It counts as functional. A digest of the protocol: as §1
In test [4] the test system is Mus musculus. Briefly: Effect of heparin pretreatment on the acute toxicity when 8000 IU of heparin administered ip. It counts as functional. Put shortly:
as §1

Test [5] concerns Mus musculus. Nature of the test: Effect of heparin pretreatment on the acute toxicity when 4000 IU of heparin administered iv; Activity as % of animals. It counts as functional. A digest of the protocol: as §1
The subject of test [6] is Mus musculus. Briefly: Effect of heparin pretreatment on the acute toxicity when 4000 IU of heparin administered ip; Activity as % of animals. It counts as functional. Put shortly:
as §1

The subject of test [7] is Mus musculus. Briefly: Maximum survival time after heparin pretreatment to mice at 8000 IU of heparin administered intraperitoneally. In kind it is functional. Put shortly: as §1
For test [8], the system named is Mus musculus. Briefly: Maximum survival time after heparin pretreatment to mice at 4000 IU of heparin administered intravenously. In kind it is functional. Put shortly:
as §1

On to `COc1cccc2c1C(=O)c1c(O)c3c(c(O)c1C2=O)C[C@@](O)(C(=O)CO)C[C@@H]3O[C@H]1C[C@H](NC(=O)[C@H](CC(C)C)NC(=O)[C@H](C)NC(=O)[C@H](CC(C)C)NC(=O)CCNC(=O)CCC(=O)[O-])[C@H](O)[C@H](C)O1.[Na+]`, for which the Acute toxicity in test [1] is 0%. Also, the min survival time in test [2] worked out at 9 days.
Take `CC(O)C(=O)O.COc1cccc2c1C(=O)c1c(O)c3c(c(O)c1C2=O)C[C@@](O)(C(=O)CO)C[C@@H]3O[C@H]1C[C@H](NC(=O)[C@H](CC(C)C)NC(=O)[C@H](C)NC(=O)[C@H](CC(C)C)NC(=O)CCN)[C@H](O)[C@H](C)O1`: the Acute toxicity in test [1] is 100%; in test [4], 0%; in test [5], 33%; in test [6] it was 37%. In addition, the MST came to 9 days in test [3], 11 days in test [7] and 11 days in test [8]. The min survival time in test [2] came to 0 days.
